Test results: ChEMBL document CHEMBL1255303, “In vitro and in vivo antifungal activities of T-2307, a novel arylamidine” (2008)
Values after ≈ are worked out from the molar mass of the structure shown. Active and inactive are the calls of the source. The calls are words filed in the database; no cut-off is given here.

How the values were obtained:
Candida albicans [1] = assay: Antifungal activity against Candida albicans ATCC 64550 after 47 hrs by broth microdilution method; assay type: functional; details: ATCC 64550, 47 h
In short: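 Fluconazole-resistant or susceptible-dose-dependent C. albicans ATCC strains were tested by broth microdilution in RPMI 1640-MOPS. Inoculum was 1.1 × 10^3–1.5 × 10^3 CFU/ml, with incubation at 35°C for about 47 h. Yeast MIC was read as about 50% turbidity decrease relative to growth control, except amphotericin B, read at complete inhibition.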

Pichia kudriavzevii = assay: Antifungal activity against Candida krusei clinical isolates after 48 hrs by broth microdilution method; assay type: functional
In short: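 Japanese hospital Candida isolates were tested by CLSI M27-A2 broth microdilution in RPMI 1640–MOPS, pH 7.0, with inocula of 0.57–2.5 × 10^3 CFU/ml at 35°C for about 48 h. Inocula came from 24-h potato dextrose agar cultures. MIC was the lowest concentration with about 50% turbidity reduction versus growth control (complete inhibition for amphotericin B). Range, MIC50 and MIC90 were reported.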

Aspergillus fumigatus [2] = assay: Antifungal activity against Aspergillus fumigatus clinical isolates after 48 hrs by broth microdilution method; assay type: functional
In short: (§1)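 Clinical isolates from Japanese hospitals or culture collections were tested by broth microdilution in RPMI 1640-MOPS. Inoculum was 0.57 × 10^3–2.5 × 10^3 CFU/ml for yeasts and 0.4 × 10^4–3.3 × 10^4 CFU/ml for filamentous fungi. Incubation was at 35°C for about 48 h, or 72 h where footnoted. Results were summarised as MIC range, MIC50 and MIC90.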

Aspergillus nidulans = assay: Antifungal activity against Aspergillus nidulans NBRC 33017 after 48 hrs by broth microdilution method; assay type: functional; details: NBRC 33017, 48 h
In short: (§2)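 CLSI M27-A2 (yeasts) / M38-A (moulds) broth microdilution in RPMI 1640 buffered to pH 7.0 with 0.165 M MOPS. Malassezia furfur got the same medium supplemented with glucose, bile salts, glycerol, glycerol monostearate and Tween 20. Final inoculum 0.65 × 10^3–2.5 × 10^3 CFU/ml for yeasts and 0.87 × 10^4–3.8 × 10^4 CFU/ml for filamentous fungi. Incubation at 35°C except M. racemosus and F. solani, which were held at 30°C.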

Candida albicans [3] = assay: Antifungal activity against Candida albicans ATCC MYA-1003 after 47 hrs by broth microdilution method; assay type: functional; details: ATCC MYA-1003, 47 h
In short: (§3)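 Fluconazole-resistant or susceptible-dose-dependent ATCC C. albicans strains were tested by CLSI M27-A2 broth microdilution in RPMI 1640–0.165 M MOPS, pH 7.0, with a final inoculum of 1.1–1.5 × 10^3 CFU/ml at 35°C for about 47 h. MIC was the lowest concentration with a prominent (~50%) turbidity decrease relative to growth control; amphotericin B was read at complete inhibition.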

Trichophyton rubrum = assay: Antifungal activity against Trichophyton rubrum NBRC 5467 after 72 hrs by broth microdilution method; assay type: functional; details: NBRC 5467, 72 h; in short: as §2
Cryptococcus neoformans [4] = assay: Antifungal activity against Cryptococcus neoformans ATCC 90113 after 72 hrs by broth microdilution method; assay type: functional; details: ATCC 90113, 72 h; in short: as §2
Candida dubliniensis = assay: Antifungal activity against Candida dubliniensis ATCC MYA-577 after 48 hrs by broth microdilution method; assay type: functional; details: ATCC MYA-577, 48 h; in short: as §2
Aspergillus fumigatus [5] = assay: Antifungal activity against Aspergillus fumigatus IFM 46895 after 48 hrs by broth microdilution method; assay type: functional; details: IFM 46895, 48 h; in short: as §2
Aspergillus fumigatus [6] = assay: Antifungal activity against Aspergillus fumigatus IFM 49895 after 48 hrs by broth microdilution method; assay type: functional; details: IFM 49895, 48 h; in short: as §2
Scedosporium boydii = assay: Antifungal activity against Pseudallescheria boydii NBRC 32229 after 72 hrs by broth microdilution method; assay type: functional; details: NBRC 32229, 72 h; in short: as §2
Candida albicans [7] = assay: Antifungal activity against Candida albicans ATCC 90028 after 48 hrs by broth microdilution method; assay type: functional; details: ATCC 90028, 48 h; in short: as §2
Aspergillus niger = assay: Antifungal activity against Aspergillus niger NBRC 33023 after 48 hrs by broth microdilution method; assay type: functional; details: NBRC 33023, 48 h; in short: as §2
Aspergillus fumigatus [8] = assay: Antifungal activity against Aspergillus fumigatus IFM 46895 infected ICR mouse assessed as delay in mortality of mouse at 1 mg/kg after 6 days; assay type: functional, organism-based; parameters: dose 1 mg/kg
In short: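 Male ICR mice, 4 weeks old and SPF, were made neutropenic with intraperitoneal cyclophosphamide. The schedule was 200 mg/kg on day −3 (day −4 for Cryptococcus) plus 100 mg/kg on day +1. Infection was by tail-vein injection of 0.2 ml suspension: C. albicans 3.0 × 10^4, C. neoformans 9.1 × 10^4, A. fumigatus conidia 8.4 × 10^4 CFU/mouse. Drugs were given subcutaneously once daily for 7 days from 2 h post-infection; controls received saline. Groups had 8–10 mice.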

Candida albicans [9] = assay: Antifungal activity against Candida albicans ATCC 10261 after 48 hrs by broth microdilution method; assay type: functional; details: ATCC 10261, 48 h; in short: as §2
Candida albicans [10] = assay: Antifungal activity against Candida albicans ATCC 96901 after 47 hrs by broth microdilution method; assay type: functional; details: ATCC 96901, 47 h; in short: as §3
[11] = test system: Meyerozyma guilliermondii; assay: Antifungal activity against Candida guilliermondii clinical isolates after 48 hrs by broth microdilution method; assay type: functional; in short: as §1
Candida albicans [12] = assay: Antifungal activity against Candida albicans ATCC MYA-573 after 47 hrs by broth microdilution method; assay type: functional; details: ATCC MYA-573, 47 h; in short: as §3
Cryptococcus neoformans [13] = assay: Antifungal activity against Cryptococcus neoformans clinical isolates after 72 hrs by broth microdilution method; assay type: functional; in short: as §1
Candida albicans [14] = assay: Antifungal activity against Candida albicans ATCC MYA-575 after 47 hrs by broth microdilution method; assay type: functional; details: ATCC MYA-575, 47 h; in short: as §3
Candida tropicalis = assay: Antifungal activity against Candida tropicalis clinical isolates after 48 hrs by broth microdilution method; assay type: functional; in short: as §1
Candida albicans [15] = assay: Antifungal activity against Candida albicans TIMM 1623 after 48 hrs by broth microdilution method; assay type: functional; details: TIMM 1623, 48 h; in short: as §2
Nakaseomyces glabratus = assay: Antifungal activity against Candida glabrata ATCC 90030 after 48 hrs by broth microdilution method; assay type: functional; details: ATCC 90030, 48 h; in short: as §2
Saccharomyces cerevisiae = assay: Antifungal activity against Saccharomyces cerevisiae ATCC 24657 after 48 hrs by broth microdilution method; assay type: functional; details: ATCC 24657, 48 h; in short: as §2
Rhizopus arrhizus = assay: Antifungal activity against Rhizopus oryzae NBRC 31005 after 24 hrs by broth microdilution method; assay type: functional; details: NBRC 31005, 24 h; in short: as §2

Q: What does the source list for `N=C(N)c1ccc(OCCCC2CCN(CCCOc3ccc(C(=N)N)cc3)CC2)cc1`?
A: MIC (Candida albicans [1]): 0.0005 µg/mL (≈ 0.00114 µM); MIC50 (Pichia kudriavzevii): 0.001 µg/mL (≈ 0.00229 µM); MIC90 (Pichia kudriavzevii): 0.002 µg/mL (≈ 0.00457 µM); MIC50 (Aspergillus fumigatus [2]): 1 µg/mL (≈ 2.29 µM); MIC90 (Aspergillus fumigatus [2]): 2 µg/mL (≈ 4.57 µM); MFC (Aspergillus nidulans): 0.0313 µg/mL (≈ 0.0715 µM); MIC (Aspergillus nidulans): 0.0156 µg/mL (≈ 0.0356 µM); MIC (Candida albicans [3]): 0.001 µg/mL (≈ 0.00229 µM); MFC (Trichophyton rubrum): > 64 µg/mL; MIC (Trichophyton rubrum): 2 µg/mL (≈ 4.57 µM); MFC (Cryptococcus neoformans [4]): 0.0625 µg/mL (≈ 0.143 µM); MIC (Cryptococcus neoformans [4]): 0.0078 µg/mL (≈ 0.0178 µM); MFC (Candida dubliniensis): > 64 µg/mL; MIC (Candida dubliniensis): 0.001 µg/mL (≈ 0.00229 µM); MFC (Aspergillus fumigatus [5]): > 64 µg/mL; MIC (Aspergillus fumigatus [5]): 0.0625 µg/mL (≈ 0.143 µM); MFC (Aspergillus fumigatus [6]): > 64 µg/mL; MIC (Aspergillus fumigatus [6]): 0.5 µg/mL (≈ 1.14 µM); MFC (Scedosporium boydii): > 64 µg/mL; MIC (Scedosporium boydii): 4 µg/mL (≈ 9.14 µM); MFC (Candida albicans [7]): > 64 µg/mL; MIC (Candida albicans [7]): 0.001 µg/mL (≈ 0.00229 µM); MFC (Aspergillus niger): 0.0625 µg/mL (≈ 0.143 µM); MIC (Aspergillus niger): 0.0625 µg/mL (≈ 0.143 µM); Activity (Aspergillus fumigatus [8]): Active; MFC (Candida albicans [9]): > 64 µg/mL; MIC (Candida albicans [9]): 0.001 µg/mL (≈ 0.00229 µM); MIC (Candida albicans [10]): 0.001 µg/mL (≈ 0.00229 µM); MIC50 [11]: 0.002 µg/mL (≈ 0.00457 µM); MIC90 [11]: 0.0039 µg/mL (≈ 0.00891 µM); MIC (Candida albicans [12]): 0.001 µg/mL (≈ 0.00229 µM); MIC50 (Cryptococcus neoformans [13]): 0.0156 µg/mL (≈ 0.0356 µM); MIC90 (Cryptococcus neoformans [13]): 0.0313 µg/mL (≈ 0.0715 µM); MIC (Candida albicans [14]): 0.001 µg/mL (≈ 0.00229 µM); MIC50 (Candida tropicalis): 0.0005 µg/mL (≈ 0.00114 µM); MIC90 (Candida tropicalis): 0.0005 µg/mL (≈ 0.00114 µM); MFC (Candida albicans [15]): > 64 µg/mL; MIC (Candida albicans [15]): 0.001 µg/mL (≈ 0.00229 µM); MFC (Nakaseomyces glabratus): > 64 µg/mL; MIC (Nakaseomyces glabratus): 0.0039 µg/mL (≈ 0.00891 µM); MFC (Saccharomyces cerevisiae): > 64 µg/mL; MIC (Saccharomyces cerevisiae): > 64 µg/mL; MFC (Rhizopus arrhizus): > 64 µg/mL; MIC (Rhizopus arrhizus): > 64 µg/mL
